According to paper PMC9950857 (RSC Advances, 2023):
Marks after values point to notes of the source that are not given here. Each block holds one compound with its values, some of them ahead of it.

How the values were obtained:
pancreatic lipase [1] = molecular target: T1, pancreatic lipase (Sus scrofa, UniProt P00591); assay: Fourier-transform infrared spectroscopy of lipase secondary structure; settings: ratio of lipase to HYP increased from 1 : 0 to 1 : 4, FT-IR, 298 K
T1 sequence (P00591 1-450): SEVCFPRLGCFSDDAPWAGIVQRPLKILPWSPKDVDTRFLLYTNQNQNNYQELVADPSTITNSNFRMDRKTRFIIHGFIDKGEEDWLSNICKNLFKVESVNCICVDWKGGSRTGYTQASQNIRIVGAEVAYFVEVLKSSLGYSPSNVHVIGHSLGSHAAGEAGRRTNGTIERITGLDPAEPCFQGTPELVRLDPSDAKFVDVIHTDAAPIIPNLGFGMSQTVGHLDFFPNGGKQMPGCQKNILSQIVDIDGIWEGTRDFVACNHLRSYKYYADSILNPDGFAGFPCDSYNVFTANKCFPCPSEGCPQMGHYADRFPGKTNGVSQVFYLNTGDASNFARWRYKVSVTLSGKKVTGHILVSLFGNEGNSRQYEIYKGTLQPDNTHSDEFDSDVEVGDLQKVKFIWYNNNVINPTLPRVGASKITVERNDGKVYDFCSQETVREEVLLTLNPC
In short: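 FT-IR at 298 K: 128 scans at 4 cm⁻¹ resolution. Lipase at 2.0×10^-4 M, alone or with test compound at different ratios. Background, protein and compound spectra subtracted; samples scanned over 1700–1500 cm⁻¹. Amide bands analysed by peak fitting.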

pancreatic lipase [2] = molecular target: T1, pancreatic lipase; assay: Fluorescence titration; assay type: binding; settings: for ΔG: from fluorescence data; for Kd: K a (binding constant)
In short: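 Lipase held at 6.0×10^-6 M final with 0 to 4.2×10^-5 M final test compound, in 5.0×10^-2 M Tris–HCl pH 7.4. Spectra recorded at 277, 298 and 310 K: excitation 280 nm, emission 300–500 nm, slits 5 nm. Intensities corrected for inner-filter effect.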

pancreatic lipase [3] = molecular target: T1, pancreatic lipase; assay: ITC analysis of HYP titrated into lipase; assay type: binding
In short: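 Calorimetric titration: 1.0×10^-4 M lipase in the cell, containing 1% ethanol, titrated with 1.0×10^-3 M test compound. Injections at 180 s intervals, stirring at 250 rpm; other solutions degassed. First injection discarded. Integrated heats corrected for dilution and fitted against molar ratio. ΔG from −RT lnKa; ΔS from ΔG = ΔH − TΔS.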

pancreatic lipase [4] = molecular target: T1, pancreatic lipase; assay: Time-resolved fluorescence measurements; assay type: binding; settings: fluorescence titration and time-resolved fluorescence
In short: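 Fluorescence lifetimes of free lipase and of the lipase–test compound complex at 298 K. Excitation 280 nm, emission 345 nm. Decays analysed by tail fitting, with fits judged by χ². Average lifetime calculated as Σαiτi.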

pancreatic lipase [5] = molecular target: T1, pancreatic lipase; assay: Synchronous fluorescence spectroscopy; assay type: binding; settings: HYP 4.2 × 10^−5 M, 298 K
pancreatic lipase [6] = molecular target: T1, pancreatic lipase; assay: Enzymatic assay of lipase activity; assay type: biochemical; settings: for inhibition type: Lineweaver–Burk plots, 310 K, 405 nm, pNPC 2.0–3.6 × 10^−3 M
pancreatic lipase [7] = molecular target: T1, pancreatic lipase; settings: cited from earlier work
lipase = settings: cited from earlier work
[8] = from fluorescence data at 277, 298, 310 K

decrease of α-helix in lipase (pancreatic lipase [1]): 1.6% | K SV (Stern–Volmer quenching constant) (pancreatic lipase [2]; 277 K): 7.113 ± 0.029^a × 10^4 M^−1 | KSV (pancreatic lipase [2]; 277 K): 7.113 ± 0.029 × 10^4 M^−1 | n (Hill coefficient) (pancreatic lipase [2]; 277 K): 1.379 | ΔG (pancreatic lipase [2]; 277 K): -8.32 kcal/mol | K SV (Stern–Volmer quenching constant) (pancreatic lipase [2]; 298 K): 6.826 ± 0.010^b × 10^4 M^−1 | n (Hill coefficient) (pancreatic lipase [2]; 298 K): 1.337 | ΔG (pancreatic lipase [2]; 298 K): -8.489 kcal/mol | K SV (Stern–Volmer quenching constant) (pancreatic lipase [2]; 310 K): 6.247 ± 0.060^b × 10^4 M^−1 | KSV (pancreatic lipase [2]; 310 K): 6.247 ± 0.060 × 10^4 M^−1 | binding constant (pancreatic lipase [2]; 310 K): 1.048e+06 M⁻¹ | n (Hill coefficient) (pancreatic lipase [2]; 310 K): 1.286 | ΔG (pancreatic lipase [2]; 310 K): -8.587 kcal/mol | Kd (pancreatic lipase [2]; 277 K): 0.283 µM | Kd (pancreatic lipase [2]; 298 K): 0.526 µM | Kd (pancreatic lipase [2]; 310 K): 0.954 µM | n values (pancreatic lipase [2]; at different temperatures (277, 298, 310 K)): greater than 1 | ΔH (pancreatic lipase [2]; [8]): -6.085 kcal/mol | ΔS (pancreatic lipase [2]; [8]): 33.77 J mol^−1 K^−1 | Kd (pancreatic lipase [3]): 6.35 µM | ΔG (pancreatic lipase [3]; ITC): -7.091 kcal/mol | ΔH (pancreatic lipase [3]; ITC): -5.569 kcal/mol | ΔS (pancreatic lipase [3]; ITC): 21.36 J mol^−1 K^−1 | quenching mechanism (pancreatic lipase [4]): static quenching | decrease of Tyr residue fluorescence intensity (pancreatic lipase [5]; Δλ = 15 nm): 65.86% | decrease of Trp residue's fluorescence intensity (pancreatic lipase [5]; Δλ = 60 nm): 73.65% | IC50 (pancreatic lipase [6]): 1920 µM | inhibition type (pancreatic lipase [6]): non-competitive inhibitor
SMILES: O=c1c(O[C@@H]2O[C@H](CO)[C@H](O)[C@H](O)[C@H]2O)c(-c2ccc(O)c(O)c2)oc2cc(O)cc(O)c12 [HYP, quercetin-3-O-β-D-galactoside]

inhibition type (pancreatic lipase [6]): competitive inhibition
SMILES: CCCCCCCCCCC[C@@H](C[C@@H]1OC(=O)[C@H]1CCCCCC)OC(=O)[C@H](CC(C)C)NC=O [orlistat, reference compound]
reversibility of inhibition (pancreatic lipase [7]): irreversible inhibition

SMILES: C[C@@H]1O[C@@H](Oc2c(-c3ccc(O)c(O)c3)oc3cc(O)cc(O)c3c2=O)[C@H](O)[C@H](O)[C@H]1O [quercetin 3-rhamnoside]
lipase inhibition (lipase): effective in lipase inhibition
